Results of several laboratories.
CDK4: Cyclin-dependent kinase 4 (CDK4, Homo sapiens, UniProt P11802)
CDK4 with cyclin D3: Cyclin-dependent kinase 4, with cyclin D3 (CDK4, Homo sapiens, UniProt P11802)
CDK4 with cyclin D1: Cyclin-dependent kinase 4, with cyclin D1 (CDK4, Homo sapiens, UniProt P11802)

O=C(c1ccc(Br)cc1)[C@H]1Cc2c(cc([N+](=O)[O-])cc2[N+](=O)[O-])[C@H](O)[C@]12C(=O)Nc1ccccc12 — inhibition (CDK4; cell-free assay, inhibitor, TR-FRET; 1 µM): 18.6%
Cc1cnn2ncc(-c3ccnc(N(C)C)n3)c2c1 — remaining binding (CDK4 with cyclin D3; binding; 1 µM): 83%
N#Cc1ccc(Nc2ccc3[nH]c(=O)[nH]c3c2)c(Cl)c1 — remaining binding (CDK4; cell-free assay, competition with immobilised ligand; 1 µM): 100%
Cc1cc(NC(=O)c2cccc3cc(-c4cccc5[nH]nc(N)c45)ccc23)ccc1F — activity vs control (CDK4 with cyclin D3; enzyme activity, inhibitor; 0.1 µM): 89%
CN(C)c1nccc(-c2cnc3ncccn23)n1 — remaining binding (CDK4 with cyclin D1; binding; 1 µM): 51%
CCN(CC)CCNC(=O)c1c(C)[nH]c(/C=C2\C(=O)Nc3ccc(F)cc32)c1C — remaining signal (CDK4 with cyclin D1; cell-free assay; 0.5 µM): 81%
CCOCCn1cc(C(=O)Nc2ccc(-n3nc(-c4cccnc4)cc3C(F)(F)F)cn2)ccc1=O — remaining binding (CDK4; cell-free assay, competition with immobilised ligand; 1 µM): 87%
O=C(Nc1cnn(-c2csc(C(=O)NC3COC3)c2)c1)Nc1c(F)cccc1Cl — remaining activity (CDK4 with cyclin D3; enzyme activity, inhibitor; 5 µM): 79.4%
O=C(N[C@H]1CCCCC/C=C\C2C[C@@]2(C(=O)O)NC(=O)[C@@H]2C[C@@H](Oc3ccncc3)CN2C1=O)OC1CCCC1 (stereo partly shown) — remaining binding (CDK4; binding, competition with immobilised ligand; 1 µM): 100%
O=C1NC(=O)c2cc(Nc3ccc(F)cc3)c(Nc3ccc(F)cc3)cc21 — remaining signal (CDK4 with cyclin D3; cell-free assay; 0.5 µM): 99%
CCC(=N\O)/C(C)=C/c1ccc(F)cc1 — remaining binding (CDK4 with cyclin D3; cell-free assay, competition with immobilised ligand; 1 µM): 74%
F[C@@H]1CCN(c2nccc(-c3cnn4ncccc34)n2)C1 — remaining binding (CDK4; binding; 1 µM): 100%
O=C(c1ccc(Cl)c(Cl)c1)[C@H]1Cc2c(cc([N+](=O)[O-])cc2[N+](=O)[O-])[C@H](O)[C@]12C(=O)Nc1ccccc12 — inhibition (CDK4; cell-free assay, inhibitor, TR-FRET; 1 µM): 18.5%
N#CCCc1ccc2c(c1)-c1[nH]c3ccc([N+](=O)[O-])cc3c1CC(=O)N2 — remaining signal (CDK4 with cyclin D3; cell-free assay; 0.5 µM): 25.9%
Cc1sc(C(=O)NC2COC2)cc1-n1cc(NC(=O)Nc2c(F)cccc2Cl)cn1 — remaining activity (CDK4 with cyclin D1; enzyme activity, inhibitor; 10 µM): 78%
Cc1nccc(COC(=O)N2C[C@@H]3[C@@H](CNC(=O)c4ccc5[nH]nnc5c4)[C@@H]3C2)n1 — remaining binding (CDK4 with cyclin D1; cell-free assay, competition with immobilised ligand; 1 µM): 90%
CN(C)c1nccc(-c2cnn3ncccc23)n1 — remaining binding (CDK4; binding; 1 µM): 92%
C[C@@H]1CCN(C(=O)CC#N)C[C@@H]1N(C)c1ncnc2[nH]ccc12 — remaining signal (CDK4 with cyclin D1; cell-free assay, inhibitor; 0.5 µM): 94.1%
CC(=O)C1=C(C)N(c2cccc(C(F)(F)F)c2)C(=O)N[C@@H]1c1ccc(C#N)nc1 — remaining binding (CDK4; cell-free assay, competition with immobilised ligand; 1 µM): 100%
